Screening results (PubChem BioAssay)
TRPC4 agonist – activators of mouse TRPC4 channel; HEK293 TRPC4beta/mu-opioid, Fluo4 calcium fluorescence; active compounds read high; AID 2237; actives 0.49% (n = 310,000); B-score at 10 µM; Q9QUQ5;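 active = B-score above 5 SD of library B-scores, and initial fluorescence ratio not above library mean plus 5 SD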;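 note: positive B-score marks a calcium rise read as TRPC4 activation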
Target sequence (Q9QUQ5 whole entry, looked up): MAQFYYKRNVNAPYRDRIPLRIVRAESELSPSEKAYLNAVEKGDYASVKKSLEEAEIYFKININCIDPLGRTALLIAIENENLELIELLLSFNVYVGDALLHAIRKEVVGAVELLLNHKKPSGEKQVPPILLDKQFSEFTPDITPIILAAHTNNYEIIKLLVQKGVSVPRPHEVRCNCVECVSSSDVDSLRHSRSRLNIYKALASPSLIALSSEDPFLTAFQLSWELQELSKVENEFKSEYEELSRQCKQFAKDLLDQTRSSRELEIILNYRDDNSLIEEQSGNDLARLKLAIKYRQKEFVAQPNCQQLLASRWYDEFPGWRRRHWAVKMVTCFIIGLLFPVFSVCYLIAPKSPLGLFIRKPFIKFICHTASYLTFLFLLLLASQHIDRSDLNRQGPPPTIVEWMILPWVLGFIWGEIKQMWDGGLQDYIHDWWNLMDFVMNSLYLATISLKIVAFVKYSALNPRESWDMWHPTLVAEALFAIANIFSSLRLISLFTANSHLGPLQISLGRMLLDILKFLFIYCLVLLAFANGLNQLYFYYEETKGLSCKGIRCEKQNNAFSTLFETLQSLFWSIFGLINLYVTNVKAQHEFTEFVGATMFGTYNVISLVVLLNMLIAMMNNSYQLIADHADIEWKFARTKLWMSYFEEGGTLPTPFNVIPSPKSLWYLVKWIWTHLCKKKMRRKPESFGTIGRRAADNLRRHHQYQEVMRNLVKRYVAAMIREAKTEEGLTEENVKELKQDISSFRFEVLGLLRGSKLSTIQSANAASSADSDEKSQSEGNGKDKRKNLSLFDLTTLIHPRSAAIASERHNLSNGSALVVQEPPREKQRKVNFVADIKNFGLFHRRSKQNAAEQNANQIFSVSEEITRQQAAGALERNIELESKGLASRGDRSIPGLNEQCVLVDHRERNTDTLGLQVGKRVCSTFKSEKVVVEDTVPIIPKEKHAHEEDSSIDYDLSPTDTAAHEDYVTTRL
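Assay system – TRPC4beta and mu-opioid receptor HEK293 stable cells · Measured by – Fluo4 fluorescence, kinetic · Schedule – dye loading 45 min room temperature, 110 s kinetic read · Read-out – B-scored integrated calcium fluorescence ratio · Controls – buffer and maximal DAMGO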
TRPC6 activator – activates the mouse TRPC6 cation channel | B-score at 10 µM | actives 0.13% (n = 310,000) | HEK293-TRPC6 membrane potential dye fluorescence; active compounds read high | Q61143 | AID 2550;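 active = B-score of the integrated fluorescence ratio above library mean plus 3 SD, and starting fluorescence ratio within library mean plus 5 SD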;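 note: higher score means more depolarization so channel activation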
TRPC4 PAM – allosteric potentiators of mouse TRPC4 channel; Q9QUQ5; HEK293 TRPC4beta/mu-opioid, DAMGO EC20, Fluo-4 Ca2+ flux; active compounds read high; B-score at 10 µM; actives 0.42% (n = 310,000);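 active = B-score of calcium response area above 5 SD of library B-scores, with initial fluorescence ratio within 5 SD of library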;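 note: B-score of integrated fluorescence ratio over time as area under calcium response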
TRPC4 block – TRPC4 (mouse) channel inhibition; B-score at 10 µM; Q9QUQ5; actives 0.39% (n = 300,000); AID 2247; HEK293 TRPC4beta/mu-opioid, DAMGO-evoked Fluo4 calcium flux; active compounds read low;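 active = B-score over 3 SD under the library average, no early fluorescence shift, positive overall ratio signal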
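Assay system: HEK293 cells with stable TRPC4beta plus mu-opioid receptor expression. Dosing: single dose. Measured by: Fluo4 Ca2+ flux fluorescence. Also added: DAMGO in two steps, submaximal then maximal. Read-out: B score from integrated Fluo4 fluorescence ratio.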
TRPC6 inh – inhibitors of mouse TRPC6 channel; Q61143; HEK293-TRPC6, membrane potential dye, ACh-evoked depolarization; active compounds read low; B-score at 10 µM; actives 1.1% (n = 310,000);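 active = B-score under library mean minus 3 SD, initial fluorescence not abnormally high, positive integrated signal ratio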;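 note: B-score derived from integrated fluorescence ratio over the kinetic read; more negative B-score means stronger inhibition of depolarization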
TRPC4 spec 2 – second selectivity test of TRPC6 inhibitors: effect on mouse TRPC4. HEK293 TRPC4/MOR, membrane potential dye fluorescence; channel activated by saturating DAMGO dose. actives 42% (n = 920). inhibition, % at 10 µM. shares compounds with TRPC6 inh. AID 2776;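 active = compounds whose fluorescence signal differed from control wells by over 3 SD, either direction, in both duplicate plates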
TRPC4 spec – tests whether TRPC6 inhibitors also affect mouse TRPC4; shares compounds with TRPC6 inh; HEK293 TRPC4/mu-opioid, membrane potential fluorescence; activity change, negative = inhibition, % at 10 µM; actives 61% (n = 920); AID 2777;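 active = rise or fall in signal beyond 3 SD of buffer-only wells in both replicate plates, either sign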;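 note: integrated kinetic ratio of fluorescence range over baseline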
HEK293 MPD ctr 2-1 – parental HEK293 nonspecific activity of TRPC6 inhibitors, second screen | shares compounds with TRPC6 inh | parental HEK293 membrane potential dye fluorescence; maximal acetylcholine challenge after compound addition | signal change vs control, % at 10 µM | actives 31% (n = 920);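 active = membrane potential signal moving either way by over 3 SD of the maximum-effect control, in both duplicate plates, meaning non-specific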
HEK293 MPD ctr-1 – counter-screen for TRPC6 inhibitors: effect in parental HEK293 cells; shares compounds with TRPC6 inh; parental HEK293 membrane potential dye fluorescence; membrane potential signal change, % at 10 µM; actives 60% (n = 920);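 active = membrane potential signal shifting up or down by more than 3 SD of buffer-only wells, on both duplicate plates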
HEK293 MPD ctr-2 – checks TRPC6 modulator effects in parental HEK293 cells | shares compounds with TRPC6 inh | membrane potential dye fluorescence | membrane potential signal change, % at 10 µM | actives 51% (n = 2,400);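 active = membrane potential signal moves up or down beyond 5 SD from buffer-only wells, on both duplicate plates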
HEK293 MPD ctr 2-2 – second counter-screen for TRPC6 modulators: effect in parental HEK293 cells | actives 14% (n = 2,400) | inhibition, % at 10 µM | shares compounds with TRPC6 inh | membrane potential dye fluorescence; after compound, maximal acetylcholine stimulation;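 active = membrane potential signal drops by more than 5 SD from the mean control signal, in both duplicate plates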;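 note: plate controls were acetylcholine ECmax control wells for no effect and buffer only wells for full effect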
TRPC4/MOR mod – mouse TRPC4 off-target activity of TRPC6 modulators | actives 69% (n = 2,400) | AID 488927 | HEK293 TRPC4/mu-opioid, membrane potential fluorescence | percent change from control (negative = decrease, positive = increase), % at 10 µM | shares compounds with TRPC6 inh;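 active = membrane potential signal moved up or down beyond 5 SD of buffer control wells, in both duplicate plates, actives on both sides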;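 note: plate controls were assay buffer wells for no effect and DAMGO maximal-effect wells for full effect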
TRPC4 ctr inh 2 – second selectivity test of TRPC6 modulators against mouse TRPC4; shares compounds with TRPC6 inh; HEK293 TRPC4/mu-opioid, membrane potential dye fluorescence; stimulated with maximal-effect DAMGO; inhibition, % at 10 µM; actives 55% (n = 2,400);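 active = drop in membrane potential signal beyond 5 SD of the control wells in both duplicate plates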;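 note: TRPC4 counter screen for TRPC6 hits run under conditions tuned for TRPC6 not TRPC4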
TRPC6 block conf – confirmation of mouse TRPC6 inhibitors | shares compounds with TRPC6 inh | HEK293-TRPC6, membrane potential dye, ACh-evoked depolarization | inhibition, % at 10 µM | actives 43% (n = 3,300);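 active = fluorescence ratio falls more than 5 SD below the full-stimulation control mean, in both duplicate runs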;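 note: integrated fluorescence ratio of peak minus minimum over baseline after agonist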
TRPC6 act conf – mouse TRPC6 activator confirmation; shares compounds with TRPC6 inh; HEK293-TRPC6 membrane potential dye fluorescence, FDSS; activation, % at 10 µM; actives 11% (n = 2,800); AID 488961;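 active = ratio signal rise beyond 5 SD above unstimulated control wells' mean, seen in both duplicate runs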;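 note: plate controls were buffer EC0 wells for no effect and acetylcholine ECmax response for full effect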
An asterisk follows results filed as active; i = inactive; / = not tested or not shown. Sampled rows, rich in hits. Any-hit rate of the full collection: about 2.3%.

SMILES	TRPC4 agonist	TRPC6 activator	TRPC4 PAM	TRPC4 block	TRPC6 inh	HEK293 MPD ctr-2	HEK293 MPD ctr 2-2	TRPC4/MOR mod	TRPC4 ctr inh 2	TRPC6 block conf	TRPC6 act conf	others
CC(C)Oc1cccc(C(=O)C2CCCN(Cc3ccc4nonc4c3)C2)c1 (stereo not given)	i	i	i	i	i	/	/	/	/	/	/
Cc1ccc(C)c(N2CCN(C(=O)CCCOc3cc(=O)n(C)c4ccccc34)CC2)c1	i	i	i	i	-6.2*	139%*	i	30%*	i	55%*	/
Cc1ccccc1OCC(=O)NCCC1=CCCCC1	i	i	i	i	-5.7*	i	i	14%*	i	i	i
CN1CCN(c2ccc(Cl)cc2NC(=O)c2cccc(S(=O)(=O)N(C)C)c2)CC1	i	i	i	i	-5.3*	i	i	i	34%*	i	i
COc1ccc(C(=O)Nc2ccnn2C2CCN(Cc3ccccn3)CC2)cc1	i	i	i	i	i	/	/	/	/	/	/
CC1CCCN(Cc2c(O)ccc3c(=O)c(-c4nc5ccccc5s4)c(N)oc23)C1 (stereo not given)	i	i	i	i	-5.8*	i	i	i	48%*	i	i
C=CCOc1ccc2c(OC)c3ccoc3nc2c1OC	i	16*	i	i	-11*	i	i	18%*	i	52%*	86%*
CC/C(CC(C)(C)c1ccccc1)=N\O	i	i	i	i	i	/	/	/	/	/	/
Clc1cccc(OCCCn2ccnc2)c1	i	i	i	i	i	/	/	/	/	/	/
CN(C)c1ccc(-c2nc3cnccn3c2Nc2ccc3c(c2)OCCO3)cc1	i	i	i	i	-5.3*	i	i	-11%*	62%*	i	i
O=C(COc1ccc(Cl)cc1Cl)NCCCn1ccnc1	i	i	i	i	i	/	/	/	/	/	/
CSCCCNC(=O)c1ccc(OC2CCN(CCc3ccccc3)CC2)cc1	58*	i	i	i	i	/	/	/	/	/	/
Cc1ccc2nc(NCc3ccccc3)[nH]c2c1	i	i	i	-5*	-6.5*	i	i	i	98%*	49%*	i
Cc1cc(NC(=O)C(C)SCC(=O)O)no1 (stereo not given)	i	i	i	i	i	/	/	/	/	/	/
Clc1ccc(C(c2ccccc2)N2CCNCC2)cc1 (stereo not given)	i	i	i	i	-7.8*	/	/	/	/	i	i	TRPC4 spec 2=61%*;TRPC4 spec=i;HEK293 MPD ctr 2-1=i;HEK293 MPD ctr-1=i
Cc1cc(Cl)c(OCCCNCc2ccccc2)c(Br)c1	i	12*	i	i	i	302%*	i	68%*	i	i	139%*
COc1ccc(C2(C)NC(=O)N(CC(=O)Nc3cccnc3Cl)C2=O)cc1 (stereo not given)	i	i	i	i	i	/	/	/	/	/	/
CC(=O)Nc1ccc(NC(=O)C2CCCN(S(=O)(=O)c3ccc(-n4cnnn4)cc3)C2)cc1 (stereo not given)	i	i	i	i	-6.6*	/	/	/	/	i	i	TRPC4 spec 2=i;TRPC4 spec=i;HEK293 MPD ctr 2-1=i;HEK293 MPD ctr-1=i
O=C1/C(=C/c2ccccc2)SC(=S)N1N1C(=O)C2CC2C1=O (stereo not given)	i	i	i	i	-8.8*	/	/	/	/	i	i	TRPC4 spec 2=i;TRPC4 spec=i;HEK293 MPD ctr 2-1=i;HEK293 MPD ctr-1=i
COc1ccc(CCC(=O)N2CCCc3ccccc32)cc1	i	i	i	i	i	/	/	/	/	/	/
C#CC[N+](C)(C)CCCCCCCCCCCC	i	i	i	i	-5.1*	i	i	19%*	45%*	60%*	/
CC(C)C(C)NC(=O)CN1C(=O)NC2(CCc3ccccc32)C1=O (stereo not given)	i	i	i	i	i	/	/	/	/	/	/
O=C(N/N=C/c1c[nH]c2ccccc12)c1cc(Br)ccc1O	i	i	i	i	-6.3*	i	i	i	60%*	44%*	i
CCOCCCNC(=O)CCCOc1ccccc1	i	i	i	i	-5.5*	i	i	i	i	i	i
Cc1ccc([N+](=O)[O-])cc1N(CC(=O)Nc1ccc(S(=O)(=O)Nc2cccc(C(F)(F)F)c2)cc1)S(C)(=O)=O	i	i	i	i	i	/	/	/	/	/	/
O=C(COc1ccc(S(=O)(=O)N2CCCCC2)cc1)N1CCCC1	i	i	i	i	i	/	/	/	/	/	/
O=c1cc(-c2ccccc2)c2cc(Cl)c(O)c(CN3CCOCC3)c2o1	i	i	i	i	i	/	/	/	/	/	/
